From the EternaBench riboswitch data come the findings set out here.

The subject of the data set is MS2 coat protein. Put plainly: apparent Kd, MS2 coat protein; higher = weaker binding; RNA-MaP array; FMN 200 µM where present. The gist of the method: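 Green signal was scaled to red-channel RNA signal and control-cluster median Fmax, and the apparent Kd was taken as the median of filtered per-cluster binding-curve fits. The binding series used SNAP-549-labelled MS2 coat protein from 0.7 or 1.5 nM, doubling to 3 µM, on designs transcribed by stalled E. coli RNA polymerase on Illumina sequencing-chip clusters. Each series ran without and then with constant ligand in 100 mM Tris-HCl pH 7.5, 80 mM KCl, 4 mM MgCl2, BSA, DTT, yeast tRNA and Tween-20.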

[1] abbreviates: designed as: OFF switch for flavin mononucleotide, no ligand.
Where [2] appears, read: ligand present: flavin mononucleotide, designed as: OFF switch for flavin mononucleotide.
Setting [3] is: designed as: ON switch for flavin mononucleotide, no ligand.
Setting [4] is: ligand present: flavin mononucleotide, designed as: ON switch for flavin mononucleotide.

For “UUUAUUUAGGCAGGAUAUACAUGUAUAUAUAUUUCUUUAUAUCUUAUUACAUGAGGAUCACCCAUGUAGAAGGGCCUUCUUAUC”, the apparent Kd (usually a dissociation constant that holds for the conditions of the assay) runs as follows: under setting [1], 30.1 nM; under setting [2], 34.5 nM.
Turning to “GUAUGUUAUGAGGAUAUCGGUGAACAUACACAUCGAGAAGGCAUGACAUGAGGAUCACCCAUGUCAAGGAUGAC”, the “apparent Kd” value by setting is: under setting [1], 27.4 nM; under setting [2], 57.8 nM.
The matching figures for “AAAAAGUGAGGAUAUACAUGAGGAUCACCCAUGUGAAAGUCGAAAAAAAAGACAAAAAGUAGAAGGCACAAAAA”: 30.7 nM and 32.7 nM.
Take “GGUGCACGCACAGGAUAUCCGGCGGAGCUCGUCGGAGAAGGGUGACAUGAGGAUCACCCAUGUACGUGCAACUCGGUUUGAGAG”: the “apparent Kd” value worked out at 22.4 nM under setting [3] and 48.9 nM under setting [4].
For “UUGGGUCGGGAGGAUAUUCGGGCCCAAGGGCUUGGAGAAGGCUCGACAUGAGGAUCACCCAUGUAAGUGUACUU”, the “apparent Kd” value is, setting by setting: under setting [1], 26.4 nM; under setting [2], 73.3 nM.
Consider “ACCGAAUGAACAUGAGGAUCACCCAUGUACAGGAAACUGAAUGAGGAUAUCGAUAGCAAAGCUAUCGAGAAGGCAUGGGUCGGU”, for which the “apparent Kd” value under setting [3] is 285 nM and the “apparent Kd” value under setting [4] worked out at 69.7 nM.
The matching figures for “GUAGCAUAUGAUUUACAUGAGGAUCACCCAUGUAUCAUGGGUAAGGAUAUUGAUGUUAUGUUAAUCAAGAAGGUACUAUGCUAC”: 281 nM and 18.9 nM.
Consider “AAUAACAGAGGAUAUACUAUUUUAUGUGUUUGUUAUUUUAAACAUGAGGAUCACCCAUGUAGAAGGCUGAAUGA”, for which the “apparent Kd” value by setting is: under setting [1], 26.4 nM; under setting [2], 26.4 nM.
Turning to “GGAGCAUAUGUCAGGAUAUCGUGGUCGAUAGAUCACGAGAAGGGACAUGAGGAUCACCCAUGUCAGUCCGCUCC”, the “apparent Kd” value runs as follows: under setting [1], 14.3 nM; under setting [2], 20.7 nM.
As to “AUUAUGUCAGGAUAUCAGUAGUAAAAAAAAAAAAUUACUACUGAGAAGGGACAUGAGGAUCACCCAUGUCAAAA”, the “apparent Kd” value reads like this: under setting [1], 23 nM; under setting [2], 30.6 nM.
Regarding “UGUUGUAUUACAGGAUAUCUAUUAGUUUUUUUUAGAGAAGGGUAUUCACAUGAGGAUCACCCAUGUAUAUACGAGGAAGUUGUG”, the “apparent Kd” value reads like this: under setting [3], 50.2 nM; under setting [4], 51.7 nM.
The matching figures for “UCAUAUAUACAAGGAUAUCAAUUAUAUACACAUCCUACAUGAGGAUCACCCAUGUUUUAUUUUUUUGAGAAGGUGUAUUGUCGG”: 24.1 nM and 32.1 nM.
As to “AAAUUCUGAGGAUAUCGAUGUUUGUACAUGAGGAUCACCCAUGUCCUUUUUAUUUAAUCCCGAGAAGGCAGUGUAU”, the “apparent Kd” value is, setting by setting: under setting [1], 29 nM; under setting [2], 25.8 nM.
As to “CGGCGGAAAGGAUAUGCAGUAAUAUCAAAAUGUGGGCCACGACAUGAGGAUCACCCAUGUAGAAGGUUCAGCCA”, the “apparent Kd” value stood at 16 nM under setting [1] and 13.6 nM under setting [2].
On the same counts, the results for “AAUUAUUGAUGAGGAUAUUGUGGUGAAACACCACAAGAAGGCAUUAUACACAUGAGGAUCACCCAUGUGAGCCUGAUGCUUAUG” are 16.7 nM and 21.2 nM.
On to “UUGGACGUCGUAGGAUAUGUAGGAUAUUCCUACAUGAGGAUCACCCAUGUUGACUUGGAAGAAGGACAGAAGGACGAUGUCCAU”, for which the “apparent Kd” value reads like this: under setting [3], 22 nM; under setting [4], 4.06 nM.
As for “AAUUAUUUACAGAAGGAGUAAGAUUAUGUAUUACUAGGAUAUGUUCACAUGAGGAUCACCCAUGUCAAAGUAGGUUUUUUAUGU”, the “apparent Kd” value is, setting by setting: under setting [1], 12.4 nM; under setting [2], 12.3 nM.
On the same counts, the results for “CGGAUGUGAGGAUAUACAUGAGGAUCACCCAUGUGAGCCAGCUAGCUGACUGGCUCAUGUAGAAGGCACGUCUG” are 50.3 nM and 120 nM.
“CACUGCAUGUAAGGAUAUCGACUGGAAUACAGUCGAGAAGGUACAUGAGGAUCACCCAUGUAAGCAGUGAAUAAUAAUAAUAAU”: the “apparent Kd” value under setting [1] worked out at 12.1 nM and the “apparent Kd” value under setting [2] stood at 23.4 nM.
Turning to “AUUAUAUAGUAAGGAUAUAGAUUAUUAUUUUAACAUGAGGAUCACCCAUGUAGCCUUAUGUAUAACUAGAAGGUACAUUUAUUA”, the “apparent Kd” value runs as follows: under setting [1], 47.8 nM; under setting [2], 50.5 nM.
